Results as given in publication PMC8026699 (Cancer research, 2021).
≈ marks a conversion by molar mass, not a printed value.

Tests used:
recombinant human ACSS3 = target: T1, recombinant human ACSS3 (Homo sapiens, UniProt Q9H6R3); experiment: TranScreener AMP biochemical assay of ACSS3 activity; conditions: regardless of the substrate (acetate or propionate)
T1 sequence (Q9H6R3 30-686): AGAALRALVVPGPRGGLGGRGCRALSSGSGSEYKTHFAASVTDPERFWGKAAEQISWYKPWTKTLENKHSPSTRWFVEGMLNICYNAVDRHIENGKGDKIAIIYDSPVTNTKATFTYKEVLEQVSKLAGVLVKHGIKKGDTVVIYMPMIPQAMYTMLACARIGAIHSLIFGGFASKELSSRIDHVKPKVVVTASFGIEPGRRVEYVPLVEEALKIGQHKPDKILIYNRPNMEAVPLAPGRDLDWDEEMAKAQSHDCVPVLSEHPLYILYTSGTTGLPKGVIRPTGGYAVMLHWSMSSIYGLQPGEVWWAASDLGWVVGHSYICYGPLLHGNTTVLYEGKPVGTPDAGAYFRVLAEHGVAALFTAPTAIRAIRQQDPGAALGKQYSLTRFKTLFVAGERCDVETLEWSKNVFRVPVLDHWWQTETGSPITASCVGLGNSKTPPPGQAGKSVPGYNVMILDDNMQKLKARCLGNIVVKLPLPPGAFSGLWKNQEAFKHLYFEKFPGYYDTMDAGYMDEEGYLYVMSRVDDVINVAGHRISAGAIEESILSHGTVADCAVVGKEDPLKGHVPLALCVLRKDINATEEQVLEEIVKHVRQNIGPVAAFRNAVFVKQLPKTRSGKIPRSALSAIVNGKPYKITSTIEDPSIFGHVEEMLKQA
Summary of the method: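 Test compound was serially diluted in DMSO and added to ACSS1 (2 nM) or ACSS3 (25 nM). Acetate reaction: HEPES pH 7.4 buffer with 140 mM NaCl; final 5 mM acetate, 50 μM ATP, 5 μM CoA. Propionate reaction: HEPES/KCl/CHAPS buffer; final 5 mM propionate, 10 μM ATP, 100 μM CoA. Incubation 120 min, then AMP detected by terbium-antibody/tracer TR-FRET after 30 min. Percent inhibition was set against no-enzyme and DMSO controls.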

Water solubility in PBS = type: physicochemical; conditions: PBS buffer, pH 7.4
Summary of the method: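 10 mg test compound in 1 mL PBS pH 7.4, sonicated 30 min, vortexed 30 min at low speed, then left 16–24 h at room temperature. Filtered (0.22 μm) and 10-fold serially diluted in triplicate in ACN:water (1:1). Internal standard added; LC-MS/MS quantitation against a five-standard calibration curve.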

[1] = Human liver microsomal stability; type: in vitro ADME; conditions: 0.5 μM compound, 0.5 mg/mL microsomes; compared with VY-3-249
Summary of the method: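 Incubations: 0.5 μM compound, 0.5 mg/mL liver microsomes, NADPH-regenerating system, potassium phosphate pH 7.4. Timed aliquots quenched in acetonitrile with internal standard; no-cofactor controls run. LC-MS/MS analyte/internal-standard peak-area ratios. Elimination constant fitted by nonlinear regression; t1/2 from k = 0.693/t1/2. CLint scaled with 48 (mouse) or 39.7 (human) mg protein/g liver. n = 1.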

[2] = Pharmacokinetic analysis in CD-1 mice; type: in vivo, mouse; conditions: oral gavage 30 mg/kg, intravenous 2 mg/kg, intraperitoneal 10 mg/kg
Summary of the method: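 Formulation: 10% DMSO, 10% Solutol, 80% PBS. Dosing in CD-1 mice based on 28 g average weight. Three mice per time point; trunk blood collected into K2-EDTA and kept on wet ice until centrifugation. Plasma extracted in acetonitrile/water with tolbutamide internal standard, centrifuged, supernatant analysed by LC-MS. Mean ± S.D.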

ACSS1 in BT474 cells = experiment: 13C2-acetate labeling of citrate in BT474 cells; type: cell-based, human
Summary of the method: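 Cells grown 24 h in serum-like modified Eagle's medium (SMEM) with 0.1 mM uniformly labeled 13C2-acetate. Conditions were normoxia with 10% dialyzed FBS (N10) or 1% O2 hypoxia with 1% dialyzed FBS (H1). Vehicle or test compound present. Cells washed in ice-cold PBS and extracted with methanol/acetonitrile/water (5:3:2) at 4°C for 5 min. Cleared extracts analysed by HILIC LC-MS on a Q Exactive HF-X.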

A7C11 cells = experiment: 13C2-acetate labeling of palmitate in A7C11 cells; type: cell-based, mouse; conditions: A7C11, N10 and H1, 24 hr, 100 μM 13C2-acetate
Summary of the method: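 Cells labeled 24 h with 100 μM 13C2-acetate in SMEM under N10 (normoxia, 10% dialyzed FBS) or H1 (1% O2, 1% dialyzed FBS). Vehicle or test compound present; for BT474 in H1, a 10-fold dilution series. Lipids extracted with methanol/chloroform/PBS, saponified in 0.3 M KOH/90% methanol at 70°C for 1 h, then hexane-extracted. Palmitate labeling read by C18 reverse-phase LC-MS. n = 3, mean ± S.D.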

sgACSS2 Brpkp110 tumors = experiment: sgACSS2 Brpkp110 tumor growth in mice; type: in vivo, mouse; conditions: sgACSS2 Brpkp110 (ACSS2 knockout) tumors
Summary of the method: (§1)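 Parental or CRISPR-Cas9 sgAcss2 cells (lentiviral, blasticidin-selected pools) implanted subcutaneously into 5–6-week-old female NSG mice in PBS:Matrigel: A7C11 at 5×10^5, Brpkp110 at 5×10^5. Calipers read tumors three times weekly. Volume = (L × W²)/2, L being the longer measurement; not blinded.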

WHIM12 tumors = experiment: WHIM12 PDX tumor growth; type: in vivo, mouse; conditions: WHIM12 (ACSS2 low), 100 mpk daily PO
Summary of the method: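 Female NSG mice, 5–6 weeks old, received subcutaneous PBS:Matrigel grafts: BT474 at 1×10^6 (with a 60-day 17β-estradiol pellet at the neck), MDA-MB-468 at 5×10^6, or WHIM12 PDX cells at 2×10^6. Once tumors established, mice were randomized to daily IP or oral gavage. Arms: vehicle (10% DMSO, 20% solutol, 70% water with 0.5% Tween20) or 100 mg/kg test compound. Calipers thrice weekly; volume (L × W²)/2.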

[3] = Body weight in tumor xenograft studies; type: in vivo, mouse; conditions: 100 mg/kg daily IP or oral gavage vs vehicle
Summary of the method: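 Female NSG mice, 5–6 weeks old, carried subcutaneous tumours in PBS:Matrigel (BT474 with a 17β-estradiol pellet; MDA-MB-468, WHIM12, A7C11, Brpkp110) or BT474 mammary fat-pad orthografts. After tumour establishment, mice were randomized and dosed daily by IP injection or oral gavage. Groups received vehicle (10% DMSO, 20% solutol, 70% water containing 0.5% Tween20) or test compound at 100 mg/kg.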

A7C11 tumors = experiment: A7C11 tumor growth in mice; type: in vivo, mouse; conditions: A7C11 (ACSS2 low) tumors
Summary of the method: as §1

- solubility (Water solubility in PBS): 21.7 µM (≈ 9.32 µg/mL)
- stability in human liver microsomal assay [1]: superior stability
- exposure [2]: good exposure
Structure (SMILES): CCn1c(C(O)(c2ccccc2)c2ccccc2)nc2ccc(C(=O)NC[C@@H](C)O)cc21 [VY-3-135, (R)-1-ethyl-2-(hydroxydiphenylmethyl)-N-(2-hydroxypropyl)-1H-benzo[d]imidazole-6-carboxamide]
- inhibitory activity towards ACSS3 (recombinant human ACSS3): neither VY-3-249 nor VY-3-135 displayed any inhibitory activity
- absorption [2]: completely absorbed by all routes of administration
- 13C2-acetate labeling of citrate (ACSS1 in BT474 cells; BT474, H1 conditions, 24 hr): did not decrease
- M+2 citrate (acetate contribution to the TCA cycle) (ACSS1 in BT474 cells; BT474, hypoxia and low serum stressed cells): increased M+2 citrate
- acetate dependent labeling of palmitate by 13C2-acetate (A7C11 cells): efficiently blocked
- tumor growth (sgACSS2 Brpkp110 tumors): no further effect on tumor growth
- tumor growth (WHIM12 tumors): mostly ineffective
- body weight [3]: No significant differences in body weight
- tumor growth (A7C11 tumors): but not WHIM12 and A7C11 tumors
